pEC50: −log10 of the molar value. Values after ≈ are worked out from the molar mass of the structure shown. Active and inactive are the calls of the source. The rule behind the calls is not given here.
Experiments:
[1] = In-vitro chitinolytic activity of the compound assessed as p-nitrophenyl release from N-acetyl-beta-D-glucosaminide at 20 uM by chitinolytic activity assay; assay type: functional
[2] = tested on: Candida albicans; experiment: Induction of apoptosis in Candida albicans ATCC 90028 protoplast assessed as necrotic cells at 20 uM after 48 hrs Annexin V-FITC/propidium iodide staining based flow cytometric analysis (reference value: 0.33 +/- 0.20%); assay type: functional
[3] = tested on: Candida albicans; experiment: Effect on dilpoid nuclei level in Candida albicans ATCC 90028 planktonic forms at 16 ug/ml by ethidium bromide staining based gel electrophoresis and confocal laser scanning microscopy; assay type: functional, organism-based
[4] = tested on: Candida albicans; experiment: Antifungal activity against Candida albicans ATCC 90028 assessed as reduction in cell viability at 8 uM at after 48 hrs in presence of ergosterol by XTT assay; assay type: functional
[5] = tested on: Candida albicans; experiment: Disruption of cell wall in Candida albicans SC5314 assessed as decrease in chitin level by measuring chitin mean staining index at 20 uM after 18 hrs by calcofluor white staining-based flow cytometric analysis (reference value: 496 +/- 51); assay type: functional
[6] = tested on: Candida albicans; experiment: Growth inhibition of Candida albicans ATCC 90028 at 0.0313 ug/ml incubated for 4 hrs at 35 degC by broth microdilution method relative to control; assay type: functional; conditions: ATCC 90028, 4 h, read-out: GI
[7] = tested on: Candida albicans; experiment: Growth inhibition of Candida albicans ATCC 90028 at 0.0625 ug/ml incubated for 4 hrs at 35 degC by broth microdilution method relative to control; assay type: functional; conditions: ATCC 90028, 4 h, read-out: GI
[8] = tested on: Candida albicans; experiment: Growth inhibition of Candida albicans ATCC 90028 at 0.0625 ug/ml incubated for 18 hrs at 35 degC by broth microdilution method relative to control; assay type: functional; conditions: ATCC 90028, 18 h, read-out: GI
[9] = tested on: Candida albicans; experiment: Fungicidal activity against Candida albicans ATCC 90028 assessed as reduction in cell viability in RPMI medium in absence of sorbitol; assay type: functional
[10] = tested on: MCF7; experiment: Antiproliferative activity against human MCF7 cells assessed as cell viability at 25 uM after 72 hrs by MTT assay; assay type: functional; conditions: MCF7, 72 h, read-out: Activity
Summary of the method: (§1)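 MTT viability assay in CCRF-CEM and MCF-7 cells after 72 h exposure at 25, 50, 100 and 200 µM. Results are relative to control cells without inhibitor in 0.5% DMSO. Done in triplicate; values are means ± SD of three independent experiments.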

[11] = tested on: Candida albicans; experiment: Inhibition of cell adhesion of Candida albicans ATCC 90028 to African green monkey Vero cells at 0.0625 ug/ml relative to untreated control; assay type: functional; conditions: ATCC 90028, Vero
[12] = tested on: Candida albicans; experiment: (§2) Antifungal activity against Candida albicans ATCC 90028 infected in Galleria mellonella larvae infected with 20 uM compound pre-treated cell suspensions assessed as reduction in fat body formation in dark for 144 hrs at 30 degC and measured every 24 hrs by hematoxylin and eosin staining-based light microscopic analysis; assay type: functional, organism-based
[13] = tested on: Candida albicans; experiment: Antibiofilm activity in Candida albicans ATCC 90028 assessed as late apoptotic morphological changes by measuring reddish-orange fluorescence at 20 uM after 18 hrs by acridine orange/ethidium bromide staining-based confocal laser scanning fluorescence microscopic analysis; assay type: functional, organism-based
[14] = tested on: CCRF-CEM; experiment: Antiproliferative activity against human CCRF-CEM cells after 72 hrs by MTT assay; assay type: functional, cell-based
Summary of the method: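 EC50 was derived from a repeat 72 h MTT assay in CCRF-CEM or MCF-7 cells. It is the concentration killing 50% of tumour cells compared with control cells incubated without inhibitor in 0.5% DMSO.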

[15] = tested on: Candida albicans; experiment: Induction of chitinase release in Candida albicans ATCC 90028 assessed as p-nitrophenyl release from N-acetyl-beta-D-glucosaminide at 20 uM by chitinolytic activity assay; assay type: functional, organism-based
[16] = tested on: CCRF-CEM; experiment: Antiproliferative activity against human CCRF-CEM cells assessed as cell viability at 25 uM after 72 hrs by MTT assay; assay type: functional; conditions: read-out: Activity; summary of the method: as §1
[17] = tested on: MCF7; experiment: Antiproliferative activity against human MCF7 cells assessed as cell viability at 200 uM after 72 hrs by MTT assay; assay type: functional; conditions: MCF7, 72 h, read-out: Activity; summary of the method: as §1
[18] = tested on: Candida albicans; experiment: Inhibition of biofilm formation of Candida albicans ATCC 90028 at 20 uM […] by XTT assay; assay type: functional
[19] = tested on: Candida albicans; experiment: Antibiofilm activity in Candida albicans ATCC 90028 assessed as beta-glucan uniform distribution at 20 uM after 18 hrs by Congo red staining-based confocal laser scanning microscopic analysis; assay type: functional, organism-based
Summary of the method: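 Mature C. albicans biofilm cells were stained with 2% Congo Red to detect β-glucan exposure. They were imaged by confocal laser scanning microscopy as fluorescence and fluorescence/DIC overlays. Treated biofilms were compared with untreated control biofilm.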

[20] = tested on: Candida albicans; experiment: Induction of apoptosis in Candida albicans ATCC 90028 planktonic forms assessed as effect on DNA content of necrotic cells at 4 to 16 ug/ml by ethidium bromide staining based gel electrophoresis and confocal laser scanning microscopy; assay type: functional, organism-based
[21] = tested on: Candida albicans; experiment: Antibiofilm activity in Candida albicans ATCC 90028 assessed as increase in chitin distribution within biofilm cells at 20 uM after 18 hrs by calcofluor white staining-based confocal laser scanning microscopic analysis; assay type: functional, organism-based
[22] = tested on: Candida albicans; experiment: Antibiofilm activity in Candida albicans ATCC 90028 assessed as early apoptotic morphological changes by measuring crescent-shaped nuclei at 248 uM after 18 hrs by acridine orange/ethidium bromide staining-based confocal laser scanning fluorescence microscopic analysis; assay type: functional
Summary of the method: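 Unfixed biofilm cells were dual-stained in situ with acridine orange and ethidium bromide, each at 100 µg/mL. Confocal fluorescence and DIC imaging scored green AO nuclei, crescent-shaped chromatin, reddish-orange late apoptotic/necrotic cells and EB uptake, against untreated control biofilm. […]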

[23] = tested on: Candida albicans; experiment: as §2, with “31” for “20”, “fungal cell nodules” for “fat body formation”; assay type: functional, organism-based
[24] = tested on: Candida albicans; experiment: Induction of apoptosis in Candida albicans ATCC 90028 protoplast assessed as necrotic cells at 248 uM after 48 hrs Annexin V-FITC/propidium iodide staining based flow cytometric analysis (reference value: 0.33 +/- 0.20%); assay type: functional
[25] = tested on: Galleria mellonella; experiment: Toxicity in Candida albicans ATCC 90028 infected Galleria mellonella larvae infected with 31 uM compound pre-treated cell suspensions assessed as improvement in larvae health index scores incubated in dark for 144 hrs at 30 degC and measured every 24 hrs; assay type: organism-based; conditions: in vivo
[26] = tested on: Candida albicans; experiment: Induction of apoptosis in Candida albicans ATCC 90028 planktonic forms assessed as effect on DNA content of necrotic cells at 1 to 128 ug/ml by ethidium bromide staining based gel electrophoresis and confocal laser scanning microscopy; assay type: functional, organism-based
[27] = tested on: Candida albicans; experiment: as §2, with “31” for “20”, “fungal burden” for “fat body formation”; assay type: functional, organism-based
[28] = tested on: Candida albicans; experiment: Induction of apoptosis in Candida albicans ATCC 90028 planktonic forms assessed as increase in DNA damage at 1 ug/ml by ethidium bromide staining based gel electrophoresis and confocal laser scanning microscopy; assay type: functional, organism-based
[29] = tested on: Candida albicans; experiment: Antifungal activity against Candida albicans ATCC 90028 infected in Galleria mellonella larvae infected with 31 uM compound pre-treated cell suspensions assessed as cocoon formation incubated in dark for 144 hrs at 30 degC and measured every 24 hrs (reference value: 65%); assay type: functional
[30] = tested on: Candida albicans; experiment: Inhibition of biofilm formation of Candida albicans ATCC 90028 at 248 uM […] by XTT assay; assay type: functional

SMILES: CC(Cn1cnc2c1c(=O)n(C)c(=O)n2C)OCc1cn(CCCn2nc3c(Br)c(Br)c(Br)c(Br)c3n2)nn1 (configuration not stated)
- Activity [1]: 0.01 to 0.03 µmol/min
- Activity [2]: 93.94%
- Activity [3]: inactive
- Activity [4]: 68%
- Activity_index [5]: 370
- inhibition of growth at 0.0313 µg/mL [6]: 99.1%
- inhibition of growth at 0.0625 µg/mL [7]: 99%
- inhibition of growth at 0.0625 µg/mL [8]: 99.2%
- MFC [9]: 5 µM (≈ 3.97 µg/mL)
- viability at 25 µM [10]: 58.3%
- inhibition at 0.0625 µg/mL [11]: 89%
- Activity [12]: Active
- Activity [13]: Active
- pEC50 [14]: 5.19
- Activity [15]: inactive
- viability at 25 µM [16]: 0%
- viability at 200 µM [17]: 53.7%
- inhibition at 20 µM [18]: 47%
- Activity [19]: Active
- Activity [20]: inactive
- Activity [21]: Active

SMILES: CC(CN1c2ccccc2Sc2ccccc21)OC(=O)OC(C)Cn1cnc2c1c(=O)n(C)c(=O)n2C (configuration not stated)
- fold change (FC) [22]: 2
- Activity [23]: Active
- Activity [24]: 95.9%
- inhibition of growth at 0.0313 µg/mL [6]: 99.2%
- inhibition of growth at 0.0625 µg/mL [7]: 99.1%
- inhibition of growth at 0.0625 µg/mL [8]: 99.7%
- viability at 25 µM [10]: 58.8%
- Activity [25]: Toxic
- inhibition at 0.0625 µg/mL [11]: 89%
- Activity [26]: inactive
- Activity [27]: Active
- viability at 25 µM [16]: 22.1%
- viability at 200 µM [17]: 20.8%
- Activity [28]: inactive
- Activity [29]: 98%
- inhibition at 248 µM [30]: 61%

Reference: ChEMBL document CHEMBL4229342, “Synthesis of novel proxyphylline derivatives with dual Anti-Candida albicans and anticancer activity” (Eur J Med Chem, 2018)
